{"data": "Assay results collected from several papers", "observed": "enzyme activity", "mode": "inhibitor", "EGFR L858R/T790M": "Epidermal growth factor receptor (EGFR, Homo sapiens, UniProt P00533, L858R/T790M)", "EGFR": "Epidermal growth factor receptor (EGFR, Homo sapiens, UniProt P00533)", "note": "Protocols differ between the studies behind these lines. pIC50: −log10 of the molar value."}
{"SMILES": "C=C(Cl)C(=O)Nc1cc(Nc2nc(N3CCOCC3)c3sccc3n2)c(OC)cc1N(C)CCN(C)C", "target": "Epidermal growth factor receptor (EGFR, Homo sapiens, UniProt P00533, C797S/L858R/T790M)", "technique": "ELISA", "pIC50": "< 6.00"}
{"SMILES": "CCN(CC)C/C=N/NC(=O)Nc1cc2c(Nc3ccc(F)c(Cl)c3)ncnc2cc1O[C@H]1CCOC1", "target": "EGFR L858R/T790M", "pIC50": 7.88}
{"SMILES": "C=C(Cl)C(=O)Nc1cc(Nc2nc(N3CCc4sccc4C3)c3sccc3n2)c(OC)cc1N(C)CCN(C)C", "target": "EGFR L858R/T790M", "technique": "ELISA", "pIC50": 7.89}
{"SMILES": "O=C(N/N=C/CN1CCCCC1)Nc1cc2c(Nc3ccc(F)c(Cl)c3)ncnc2cc1O[C@H]1CCOC1", "target": "EGFR", "pIC50": 10.00}
{"SMILES": "COC(=O)/C=C/c1ccc2ncnc(Nc3cccc(C(F)(F)F)c3)c2c1", "target": "EGFR", "technique": "radiometric", "pIC50": 7.72}
{"SMILES": "COc1cc2c(Nc3ccc(OCCn4ccnc4[N+](=O)[O-])c(Cl)c3)ncnc2cc1OCCCN1CCOCC1", "target": "EGFR", "technique": "FRET", "pIC50": 6.72}
{"SMILES": "CCC(=O)Nc1cc(Nc2nc(N3CCc4sccc4C3)c3cccnc3n2)c(OC)cc1N1CCSCC1", "target": "EGFR", "technique": "ELISA", "pIC50": "< 6.00"}
{"SMILES": "CN(C)C/C=N/NC(=O)Nc1cc2c(Nc3ccc(F)c(Cl)c3)ncnc2cc1O[C@H]1CCOC1", "target": "EGFR L858R/T790M", "pIC50": 7.81}
{"SMILES": "C=C(Cl)C(=O)Nc1cc(Nc2nc(Nc3cnn(C)c3)c3sccc3n2)c(OC)cc1N(C)CCN(C)C", "target": "EGFR", "technique": "ELISA", "pIC50": 7.00}
{"SMILES": "COc1ccc2c(Oc3ccc4c(C(=O)Nc5ccccc5N)cccc4c3)ccnc2c1", "target": "EGFR", "pIC50": "< 6.30"}
{"SMILES": "C=CC(=O)Nc1cc(Nc2nc(N3CCc4sccc4C3)c3cccnc3n2)c(OC)cc1N1CCC(N(C)C)CC1", "target": "EGFR L858R/T790M", "technique": "ELISA", "pIC50": 6.46}
{"SMILES": "COc1ccc(-c2nn(-c3ccc(S(C)(=O)=O)cc3)cc2C=N/N=c2\\[nH]c(-c3ccc([N+](=O)[O-])cc3)cs2)cc1", "target": "Epidermal growth factor receptor (EGFR, Homo sapiens, UniProt P00533, L858R)", "pIC50": 7.51}
{"SMILES": "COc1cc2ncnc(Nc3ccc(F)c(Cl)c3)c2cc1NC(=O)N/N=C/c1cccn1CCN(C)C", "target": "EGFR L858R/T790M", "pIC50": 7.66}
{"SMILES": "Cc1ccc(-c2csc(Nc3ccc4c(O)ncnc4c3)n2)cc1", "target": "EGFR", "technique": "ELISA", "pIC50": 8.07}
{"SMILES": "CC(C)Cc1ccc(-c2nn(-c3ccc(S(C)(=O)=O)cc3)cc2/C=N/N=c2\\[nH]c(-c3ccc([N+](=O)[O-])cc3)cs2)cc1", "target": "EGFR L858R/T790M", "pIC50": 6.79}
{"SMILES": "C=CC(=O)Nc1cc(Nc2nccc(Nc3cc(Cl)c(F)cc3C(C)(C)O)n2)c(OC)cc1N1CC[C@@H](N(C)C)C1", "target": "EGFR", "notes": "with preincubation", "pIC50": 6.65}
{"SMILES": "Oc1ccc(-c2csc(Nc3ccc4c(O)ncnc4c3)n2)cc1", "target": "EGFR", "technique": "ELISA", "pIC50": 7.79}
{"SMILES": "COc1cc2ncnc(Nc3ccc(OCCCn4ccnc4[N+](=O)[O-])c(Cl)c3)c2cc1OCCCN1CCOCC1", "target": "EGFR", "technique": "FRET", "pIC50": 6.74}
{"SMILES": "COc1ccc(-c2nn(-c3ccc(S(C)(=O)=O)cc3)cc2/C=N/N=c2\\[nH]c(-c3ccc(Br)cc3)cs2)cc1", "target": "EGFR L858R/T790M", "pIC50": 7.51}
{"SMILES": "Oc1ncnc2cc(Nc3nc(-c4ccc(Cl)cc4)cs3)ccc12", "target": "EGFR", "technique": "ELISA", "pIC50": 8.32}
{"SMILES": "C=C(Cl)C(=O)Nc1cc(Nc2nc(Nc3cnn(C)c3)c3sccc3n2)c(OC)cc1N1CCN(C)CC1", "target": "EGFR", "technique": "ELISA", "pIC50": "< 6.00"}
{"SMILES": "C=CC(=O)Nc1cc(Nc2nccc(-c3cn(C4CC4)c4ccccc34)n2)c(OC)cc1N(C)CCN(C)C", "target": "Epidermal growth factor receptor (EGFR, Homo sapiens, UniProt P00533, L861Q)", "technique": "TR-FRET", "pIC50": 8.97}
{"SMILES": "CN1CCN(C/C=N/NC(=O)Nc2cc3c(Nc4ccc(F)c(Cl)c4)ncnc3cc2O[C@H]2CCOC2)CC1", "target": "EGFR L858R/T790M", "pIC50": 7.94}
{"SMILES": "COc1cc2ncnc(NCCSc3ccc(Cl)cc3)c2cc1OC", "target": "EGFR", "technique": "mobility shift", "pIC50": 6.49}
{"SMILES": "CCN(CC)CCCn1cccc1/C=N/NC(=O)Nc1cc2c(Nc3ccc(F)c(Cl)c3)ncnc2cc1O[C@H]1CCOC1", "target": "EGFR", "pIC50": 9.30}
{"SMILES": "Oc1ncnc2cc(Nc3nc(-c4ccc(Br)cc4)cs3)ccc12", "target": "EGFR", "technique": "ELISA", "pIC50": 8.30}
{"SMILES": "O=C(N/N=C/CN1CCOCC1)Nc1cc2c(Nc3ccc(F)c(Cl)c3)ncnc2cc1O[C@H]1CCOC1", "target": "EGFR L858R/T790M", "pIC50": 7.84}
{"SMILES": "COc1ccc(-c2csc(Nc3ccc4c(O)ncnc4c3)n2)cc1", "target": "EGFR", "technique": "ELISA", "pIC50": 8.00}
{"SMILES": "COc1cc2ncnc(Nc3ccc(F)c(Cl)c3)c2cc1NC(=O)N/N=C/c1cccn1CCCN(C)C", "target": "EGFR L858R/T790M", "pIC50": 7.61}
{"SMILES": "COc1cc2ncnc(Nc3ccccc3)c2cc1OC", "target": "EGFR", "technique": "mobility shift", "pIC50": 7.85}
